The values that follow come from ChEMBL document CHEMBL4017519, “Development of (4-Cyanophenyl)glycine Derivatives as Reversible Inhibitors of Lysine Specific Demethylase 1” (J Med Chem, 2017).

Data set [1] has as its target T1, Lysine-specific histone demethylase 1A (Homo sapiens, UniProt O60341). Briefly: Inhibition of N-terminal truncated human LSD1 (151 to 852 residues) expressed in Escherichia coli after 30 mins using histone H3(1-21)K4(Me1) biotin peptide as substrate by TR-FRET assay. Background: Time-resolved FRET reads energy transfer from a long-lived donor to a nearby acceptor.

In data set [2] the target is T1, Lysine-specific histone demethylase 1A. The data set is described as follows: Binding affinity to LSD1 (unknown origin) by SPR analysis. (SPR reads the build-up and loss of mass on a sensor chip optically.)
A short description of data set [3]: Half life in mouse liver microsomes. The data set is classed as ADME, microsome. A general note: Microsomes from liver hold many membrane-bound enzymes, among them those of drug oxidation.
A short description of data set [4]: Apparent permeability across apical to basolateral side in human Caco2 cells. The data set is classed as ADME, cell-based. The note with it: Caco-2.
In data set [5] the test system is Liver. Briefly: Intrinsic clearance in mouse liver microsomes assessed per […]. The data set is classed as ADME, microsome.
Data set [6] addresses T1, Lysine-specific histone demethylase 1A. The data set is described as follows: Inhibition of LSD1 in human THP1 cells assessed as induction of CD86 expression after 48 hrs by flow cytometric analysis. The data set is classed as cell-based.
Data set [7] relates to MV4-11. The data set is described as follows: Anticlonogenic activity against human MV4-11 cells at 10 uM after 7 days. The data set is classed as functional, cell-based.
Data set [8] has as its target Voltage-gated inwardly rectifying potassium channel KCNH2 (Homo sapiens, UniProt Q12809). The data set is described as follows: Inhibition of human hERG by patch clamp method.
Data set [9] deals with THP-1. The data set is described as follows: Induction of apoptosis in human THP1 cells at 10 uM after 4 days by Annexin V-perCP EF710/7AAD double staining based FACS analysis. The data set is classed as functional, cell-based. Summed up:
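THP-1 cells in liquid culture with 10 μM compound or vehicle for 4 days, then stained with an Annexin V/7-AAD kit per manufacturer and analysed by flow cytometry. Early apoptotic = Annexin V-pos/7-AAD-neg; apoptotic = Annexin V-pos/7-AAD-pos. One-way ANOVA with Dunnett's tests.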

In data set [10] the test system is THP-1. The data set is described as follows: Anticlonogenic activity against human THP1 cells at 10 uM after 7 days. The data set is classed as functional, cell-based.
The nature of data set [11]: Efflux ratio of apparent permeability in human Caco2 cells. The data set is classed as ADME, cell-based. The note with it: Caco-2.
Data set [12] has as its target T1, Lysine-specific histone demethylase 1A. The data set is described as follows: Inhibition of LSD1 in human THP1 cells assessed as induction of CD86 expression at 50 uM after 48 hrs by flow cytometric analysis. The data set is classed as cell-based. Summed up: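 THP-1 AML cells grown in RPMI with 10% FBS and 2 mM L-glutamine, exposed to compound or DMSO vehicle at 50 μM for 48 h at 1×10^5 cells/ml. Cells were pelleted and stained with CD86-PerCP EF710 antibody in phenol red-free RPMI with 5 mM EDTA and 2% BSA for 10 min at 4 °C, then washed and analysed by flow cytometry.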

Data set [13] shares this target. The data set is described as follows: Competitive binding affinity to LSD1 (unknown origin) in presence of tranylcypromine.
The species named for data set [14] is Homo sapiens. Briefly: Selectivity ratio of IC50 for human ERG to IC50 for N-terminal truncated human LSD1 (151 to 852 residues) expressed in Escherichia coli.

Active and inactive are the calls of the source. No cut-off for these calls is given here.

As a reminder, the IC50 is the concentration at which inhibition is half-maximal. High values mean weaker potency, low ones greater potency. As usually defined, the Kd is the free concentration of one partner at which half of the binding sites on the other are occupied at equilibrium, for simple one-to-one binding. Read a low Kd as a tighter complex. One may read the half-life as how long it takes for the measured level to halve. Read a low half-life as rapid decline. The Papp A→B is the apparent permeability from the apical to the basolateral side of a cell layer. The term EC50 denotes the midpoint of the concentration-response curve. One may read the efflux ratio as a quotient of directional permeabilities that is used to spot active efflux.

Sequence of Voltage-gated inwardly rectifying potassium channel KCNH2 (Q12809 whole entry): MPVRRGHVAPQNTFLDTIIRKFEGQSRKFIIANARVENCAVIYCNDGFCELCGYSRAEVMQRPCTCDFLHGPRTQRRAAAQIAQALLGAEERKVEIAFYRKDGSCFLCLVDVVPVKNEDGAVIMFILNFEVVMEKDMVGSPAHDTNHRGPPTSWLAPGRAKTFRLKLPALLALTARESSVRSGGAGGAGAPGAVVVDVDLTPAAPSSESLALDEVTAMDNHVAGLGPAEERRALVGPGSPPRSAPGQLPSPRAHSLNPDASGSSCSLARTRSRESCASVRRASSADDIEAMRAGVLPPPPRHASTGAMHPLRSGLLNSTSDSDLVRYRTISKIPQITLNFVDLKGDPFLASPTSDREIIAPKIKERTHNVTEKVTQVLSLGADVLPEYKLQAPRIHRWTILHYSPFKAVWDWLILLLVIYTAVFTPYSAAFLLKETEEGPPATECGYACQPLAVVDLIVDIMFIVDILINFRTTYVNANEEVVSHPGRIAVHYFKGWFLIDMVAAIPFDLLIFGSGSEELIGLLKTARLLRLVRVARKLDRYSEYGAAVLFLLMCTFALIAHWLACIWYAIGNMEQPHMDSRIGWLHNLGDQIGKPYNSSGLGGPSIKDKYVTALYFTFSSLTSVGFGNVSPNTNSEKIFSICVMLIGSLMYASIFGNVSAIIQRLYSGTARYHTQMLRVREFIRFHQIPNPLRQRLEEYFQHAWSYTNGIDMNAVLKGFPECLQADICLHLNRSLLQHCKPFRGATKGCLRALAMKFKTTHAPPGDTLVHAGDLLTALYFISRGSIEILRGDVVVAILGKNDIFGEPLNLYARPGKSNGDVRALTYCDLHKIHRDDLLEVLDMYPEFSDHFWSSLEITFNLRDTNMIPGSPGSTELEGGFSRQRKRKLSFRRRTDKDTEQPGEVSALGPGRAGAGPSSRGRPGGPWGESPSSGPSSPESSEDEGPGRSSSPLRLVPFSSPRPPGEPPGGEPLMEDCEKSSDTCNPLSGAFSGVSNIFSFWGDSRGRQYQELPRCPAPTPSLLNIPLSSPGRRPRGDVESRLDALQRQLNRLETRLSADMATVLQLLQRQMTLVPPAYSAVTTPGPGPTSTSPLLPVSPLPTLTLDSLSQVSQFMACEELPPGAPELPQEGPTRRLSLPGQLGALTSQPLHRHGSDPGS

As to `Cc1ccc(S(=O)(=O)N(CC(=O)NC2CCNCC2)c2ccc(C#N)cc2)cc1`, the half-inhibitory concentration (IC50) in [1] is 15600 nM. In data set [2], this compound registered a dissociation constant Kd of 6500 nM.

As to `N#Cc1ccc(N(CC(=O)N2CCC(CN)CC2)Cc2ccc(Cl)cc2)cc1`, the IC50 in data set [1] stood at 400 nM. For the same compound, in data set [2], the Kd amounted to 290 nM.

As to `N#Cc1ccc(N(CC(=O)N2CCC(CN)CC2)Cc2ccc(C(N)=O)cc2)cc1`, the IC50 in [1] was 830 nM. For the same compound, the Kd in [2] was found to be 490 nM.

Consider `COc1ccc(CN(CC(=O)N2CCC(N)CC2)c2ccc(C#N)cc2)cc1F`, for which, in [1], half-maximal inhibition (IC50) was put at 810 nM. The half-life in data set [3] is 6.42 h. Also, in [4], the Papp A→B was 0.44 ×10⁻⁶ cm/s. Also, in data set [5], the CLint is 3.6 µL/min. The Kd in [2] was determined as 190 nM.

For the compound `Cc1ccc(S(=O)(=O)N(CC(=O)N2CCC(C)(N)CC2)c2ccc(C#N)cc2)cc1`, in data set [1], the IC50 stood at 5200 nM. The affinity in data set [2], expressed as Kd, was 2500 nM.

On to `Cc1ccc(-c2ncc(OC[C@H]3CCNC3)cc2-c2ccc(C#N)cc2)cc1`, for which the EC50 in data set [6] was determined as 300 nM. In data set [3], this compound displayed a half-life of 6.73 h. For the same compound, the Papp A→B in data set [4] came out at 5.6 ×10⁻⁶ cm/s. The same compound gave a CLint in [5] of 3.43 µL/min. For the same compound, the result in [7], in data set [9] and in data set [10] was Active. In data set [8], this compound came in with an IC50 of 3200 nM. For the same compound, in data set [2], binding was characterised by a dissociation constant (Kd) of 9 nM.

For `Cc1ccc(S(=O)(=O)N(CC(=O)Nc2cccnc2)c2ccc(C#N)cc2)cc1`, in data set [1], the IC50 was > 150000 nM. In data set [2], this compound had a dissociation constant Kd of 90000 nM.

For the compound `COc1ccc(CN(CC(=O)N2CCC(CN)CC2)c2ccc(C#N)cc2)cc1F`, the IC50 came out at 210 nM in data set [1] and 12400 nM in data set [8]. Also, the EC50 in data set [6] worked out at 4100 nM. The half-life in data set [3] was 5.08 h. Also, the Papp A→B in [4] came out at 0.26 ×10⁻⁶ cm/s. The CLint in [5] turned out to be 4.5 µL/min. In [11], the efflux ratio amounted to 58. Binding in [2] was put at a Kd of 58 nM.

In turn, `COc1cc(NS(=O)(=O)c2ccc3c(c2)cc(C)c(=O)n3C)ccc1-n1nc(C)cc1C` registered an IC50 in [1] of 430 nM. For the same compound, in data set [12], the inhibition entry was “inactive”. Further, the outcome in [13] was inactive.

In the case of `N#Cc1ccc(N(CC(=O)N2CCC(CN)CC2)Cc2cccc(C(N)=O)c2)cc1`, the IC50 in data set [1] was determined as 1000 nM. This compound displayed a Kd in data set [2] of 420 nM.

Regarding `COc1cc(NS(=O)(=O)c2ccccc2)ccc1-n1nc(C)cc1C`, the IC50 in data set [1] amounted to 40000 nM.

As for `COc1ccc(CN(CC(=O)N2CCC(F)(CN)CC2)c2ccc(C#N)cc2)cc1F`, inhibition in data set [1] was half-maximal at 990 nM (IC50). This compound also displayed a Kd in data set [2] of 230 nM.

In turn, `Cc1ccc(S(=O)(=O)N(CC(=O)N2CCC(N)CC2)c2ccc(C#N)cc2)cc1` yielded an IC50 in data set [1] of 7600 nM. Also, in data set [2], the Kd turned out to be 2600 nM.

In [1], `Cc1ccc(CN(CC(=O)N2CCC(N)CC2)c2ccc(C#N)cc2)cc1` registered an IC50 of 1300 nM. Further, in data set [2], the Kd was determined as 430 nM.

`COc1cc(N(CC(=O)N2CCC(N)CC2)S(=O)(=O)c2ccc3c(c2)CCN3C(C)=O)ccc1-n1nc(C)cc1C`: in data set [1], the IC50 is > 30000 nM. Further, in data set [2], the Kd is > 100000 nM.

In data set [2], `CC(=O)Nc1ccc(S(=O)(=O)Nc2ccc(C#N)cc2)cc1` showed a Kd of 9500 nM.

For `N#Cc1ccc(N(CC(=O)N2CCC(CN)CC2)Cc2ccc(F)cc2)cc1`, the IC50 in data set [1] is 1300 nM. Besides, in data set [2], the Kd came out at 460 nM.

Turning to `CC(=O)N1CCc2cc(S(=O)(=O)N(CC(=O)N3CCC[C@@H](N)C3)c3ccc(C#N)cc3)ccc21`, in data set [1], the IC50 was found to be 5200 nM. In data set [2], this compound showed a Kd of 2400 nM.

As to `Cc1ccc(S(=O)(=O)N(CC(=O)N2CC[C@H](N)C2)c2ccc(C#N)cc2)cc1`, the IC50 in data set [1] amounted to 22700 nM. In data set [2], this compound had a Kd of 4700 nM.

On to `Cn1ncc2cc(CN(CC(=O)N3CCC(N)CC3)c3ccc(C#N)cc3)ccc21`, for which it took 620 nM to reach half-maximal inhibition in data set [1] (IC50). Besides, the Kd in [2] amounted to 140 nM.

In data set [1], `Cc1ccc(S(=O)(=O)N(CC(=O)N2CCC(N(C)C)CC2)c2ccc(C#N)cc2)cc1` yielded an IC50 of 12600 nM. Besides, in [2], the Kd was 2900 nM.

`Cc1ccc(S(=O)(=O)N(CC(=O)N[C@H]2CN3CCC2CC3)c2ccc(C#N)cc2)cc1`: half-maximal inhibition in data set [1] (IC50) was put at 11900 nM. In data set [2], binding was put at a Kd of 3600 nM.

`N#Cc1ccc(N(CC(=O)N2CCC(N)CC2)Cc2ccc(C#N)c(F)c2)cc1`: inhibition in data set [1] was half-maximal at 5500 nM (IC50). Besides, in data set [2], the affinity, expressed as Kd, was 1900 nM.

`Cc1ccc(CN(CC(=O)N2CCC(CN)CC2)c2ccc(C#N)cc2)cc1`: the IC50 in data set [1] was determined as 290 nM. The compound also yielded a Kd in [2] of 110 nM.

The compound `Cn1cc2cc(N(CC(=O)N3CCC[C@@H](N)C3)S(=O)(=O)c3ccc(C#N)cc3)ccc2n1` had an IC50 in [1] of 30000 nM. Moreover, in data set [2], the Kd was found to be 9600 nM.

For the compound `Cc1ccc(S(=O)(=O)N(CC(=O)N2CCC[C@@H](N)C2)c2ccc(C#N)cc2)cc1`, it took 13900 nM to reach half-maximal inhibition in [1] (IC50). This compound came in with a Kd in [2] of 4500 nM.

As to `Cc1ccc(S(=O)(=O)N(CC(=O)N[C@@H]2CN3CCC2CC3)c2ccc(C#N)cc2)cc1`, in data set [1], the IC50 stood at 14200 nM. This compound yielded a Kd in data set [2] of 3500 nM.

Turning to `N#Cc1ccc(N(CC(=O)N2CCC(N)CC2)Cc2ccccc2)cc1`, the IC50 in data set [1] was determined as 4100 nM. For the same compound, the Kd in data set [2] was 1100 nM.

In data set [1], `COc1cc(NS(=O)(=O)c2ccc3c(c2)CCN3C(C)=O)ccc1-n1nc(C)cc1C` yielded an IC50 of 1600 nM. The Kd in data set [2] was > 100000 nM.

`Cc1ccc(S(=O)(=O)N(CC(=O)N2CCC[C@H](N)C2)c2ccc(C#N)cc2)cc1` displayed an IC50 in data set [1] of 24300 nM. In [2], this compound yielded a Kd of 10300 nM.

In the case of `COc1ccc(CN(CC(=O)N2CCC3(CC2)CNC3)c2ccc(C#N)cc2)cc1F`, the IC50 came to 83 nM in data set [1] and 20100 nM in [8]. The Ratio IC50 in data set [14] came out at 30. The EC50 in data set [6] came to 670 nM. Also, the half-life in data set [3] is > 16.7 h. Also, the Papp A→B in data set [4] amounted to 0.09 ×10⁻⁶ cm/s. Besides, the CLint in data set [5] is < 1 µL/min. Further, the outcome in [7], in data set [9] and in data set [10] was Active. In addition, in data set [11], the efflux ratio is 58. For the same compound, the dissociation constant Kd in [2] worked out at 32 nM.

In the case of `CNC1CCN(C(=O)CN(c2ccc(C#N)cc2)S(=O)(=O)c2ccc(C)cc2)CC1`, the IC50 in data set [1] came to 7500 nM. In [2], this compound returned a Kd of 2900 nM.

For `Cc1ccc(S(=O)(=O)N(CC(=O)N2CC[C@@H](N)C2)c2ccc(C#N)cc2)cc1`, the IC50 in data set [1] turned out to be 16400 nM. The Kd in [2] was 3200 nM.

`CC(=O)N1CCc2cc(S(=O)(=O)N(CC(=O)N3CCC(N)CC3)c3ccc(C#N)cc3)ccc21` had an IC50 in data set [1] of 4400 nM. The compound further yielded a Kd in [2] of 1800 nM.

As for `Cc1ccc(S(=O)(=O)N(CC(=O)N2C[C@@H]3C[C@H]2CN3)c2ccc(C#N)cc2)cc1`, in [1], the midpoint of inhibition, the IC50, lay at 13100 nM. This compound also displayed a Kd in [2] of 2400 nM.
